INS promoter inh – inhibitors of insulin promoter-driven GFP, primary screen, imaging, TRM-6 cells (human fetal islet line), eGFP reporter, cell count | AID 1273, 2008 | hit rate 0.9% among 130,000 | reporter expression induced with tamoxifen | inhibition, % at 2 µM;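 active means inhibition above the mean plus 3 SD, with well images judged a real hit on visual review, cut at about 60% in these data, passing the limit was not always enough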
Yeast life ext – compounds extending yeast replicative lifespan, primary screen, S. cerevisiae, OD615. inhibition of the nicotinamide effect, % at 10 µM. S. cerevisiae growth with nicotinamide; deaD strain in restrictive glucose medium. hit rate 0.68% among 130,000. AID 775, 2007;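 active means inhibition above a set limit, placed 3 SD over the median of all compounds, cut at about 26% in these data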
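Test system – modified budding yeast, DeaD strain · Compound – single dose 10 µM compound, 0.25% DMSO · Times – culture preincubation 4 h, compound exposure 48 h, both 30 °C · Detection – optical density (absorbance) at 615 nm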
RAM inhibit – inhibitors of the yeast RAM network, primary screen, dse1pr::URA3 reporter, 5-FOA selection; S. cerevisiae dse1pr::URA3 reporter, 5-FOA growth OD615, 2 d; analog-sensitive cbk1-as2 kinase mutant strain; inhibition, % at 50 µM; hit rate 1.8% among 190,000; AID 868, 2007;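 active means inhibition above a set limit, 3 SD over mean compound inhibition, cut at about 8.4% in these data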;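 further: inhibition rescues growth on 5-FOA so higher OD means more RAM inhibition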
Ins promoter up – insulin promoter activators in MIN6 cells, imaging, high-content screening, mouse beta cells. MIN6 insulin promoter-GFP reporter; hits give high values. z-score at 5 µM. hit rate 0.3% among 190,000. AID 1625, 2009;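 active means z-score above 3 at 5 µM with at least 500 cells counted in the well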
BB579 growth dn – growth inhibitors of yeast BB579 in restrictive medium, primary screen, yeast lifespan-shortening project, S. cerevisiae; OD615, 48 h; inhibition, % at 10 µM; hit rate 0.51% among 140,000;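 active means inhibition above a set limit, 3 SD over the mean compound inhibition, cut at about 44% in these data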
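Detection: OD615 turbidity measurement; Material: Saccharomyces cerevisiae DeaD strain BB579, replicative lifespan model yeast; Timing: 48 h exposure, 30 °C; Doses: single 10 µM dose; Medium: CSMM-D restrictive synthetic medium containing dextrose (glucose); Controls: amphotericin B at 10 µg/mL as positive control.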
RAM efflux-def – 5-FOA growth of efflux-deficient control yeast, dose response, counter-screen for RAM network inhibitor project, S. cerevisiae, OD615; shares compounds with RAM inhibit; S. cerevisiae efflux-deficient reporter strain, 5-FOA growth OD615, 2 days; max inhibition, %; 1,200 tested, under 10 active; call rule not given here
A number is an active result. Most compounds without a hit are left out; they make up all but 3.1% or so of the library.

CN(C)S(=O)(=O)c1cccc(NC(=O)COC(=O)CCSc2ccc(Cl)cc2)c1 was read as Yeast life ext inactive, RAM inhibit inactive, Ins promoter up inactive and BB579 growth dn inactive.
Screening O=C(CSc1nc2ccccc2c(=O)n1CCC(=O)N1CCCCC1)NCc1ccccc1 returned INS promoter inh inactive, Yeast life ext inactive, RAM inhibit 18.3, BB579 growth dn inactive and RAM efflux-def inactive.
For O=S(=O)(c1ccc(F)cc1)n1ccc(-c2cccc(OCc3ccc(Cl)cc3Cl)c2)n1 the results were INS promoter inh inactive, Yeast life ext inactive, RAM inhibit 11.5, BB579 growth dn inactive and RAM efflux-def inactive.
`O=C(OCC#CCSc1nnc(-c2cccc3ccccc23)o1)c1ccco1` gave INS promoter inh inactive, Yeast life ext inactive, RAM inhibit 17.2, Ins promoter up inactive, BB579 growth dn inactive and RAM efflux-def inactive.
`O=C1/C(=C/c2c[nH]c3ccccc23)CCC/C1=C\c1c[nH]c2ccccc12` gave Yeast life ext inactive, RAM inhibit inactive, Ins promoter up 4.6 and BB579 growth dn inactive.
`O=C(NCc1ccccc1)c1ccc(S(=O)(=O)N2CCCc3ccccc32)cc1` gave INS promoter inh inactive, Yeast life ext inactive, RAM inhibit 12, Ins promoter up inactive, BB579 growth dn inactive and RAM efflux-def inactive.
For CC(C)CSc1nc2ccccc2[nH]1 the results were RAM inhibit inactive and Ins promoter up inactive.
Screening Cc1ccccc1OCCn1cnc2cc([N+](=O)[O-])ccc2c1=O returned RAM inhibit inactive and Ins promoter up inactive.
`O=C(/C=C(\O)c1ccc(Cl)cc1)C(=O)NNC(=O)C(O)(c1ccccc1)c1ccccc1` gave INS promoter inh inactive, Yeast life ext 62, RAM inhibit inactive, Ins promoter up inactive and BB579 growth dn inactive.
Screening CCOc1ccc(N/C(C)=C/C(=O)c2ccc3c(c2)OCCO3)cc1 returned Ins promoter up inactive.
O=C(Nc1cc(Sc2ccccn2)cc([N+](=O)[O-])c1)c1cccc(Cl)c1 was read as INS promoter inh inactive, Yeast life ext inactive, RAM inhibit 11.8, Ins promoter up inactive, BB579 growth dn inactive and RAM efflux-def inactive.
CCC1C(=O)N=C(SCC(=O)NC2CCCCC2)NC1=O (configuration not stated) was read as RAM inhibit inactive and Ins promoter up inactive.
`Cc1ccc2c(c1)c1c(n2C)-c2[nH]ncc2CC1` gave INS promoter inh inactive, RAM inhibit inactive and BB579 growth dn 99.
Cc1cccc(N(C)C(=S)Oc2ccc3ccccc3c2)c1 was read as INS promoter inh inactive, Yeast life ext inactive, RAM inhibit 11.6, BB579 growth dn inactive and RAM efflux-def inactive.
`CN(C)c1ccnc2sc3c(NCC(O)CO)ncnc3c12` (configuration not stated) gave INS promoter inh inactive, Yeast life ext inactive, RAM inhibit inactive and BB579 growth dn inactive.
Screening CCSc1ccc2cc(OC)ccc2[n+]1CC returned RAM inhibit inactive and Ins promoter up inactive.
COc1ccc(C(=O)O)cc1S(=O)(=O)NC(C)C was read as Ins promoter up inactive.
`CCC(=O)N/N=C(\C)CC(=O)Nc1ccc2c(c1)OCCO2` gave INS promoter inh inactive, RAM inhibit inactive and Ins promoter up inactive.
For COc1ccc(NC(=O)c2ccc(-c3ccc(C)c4ccccc34)o2)cc1 the results were INS promoter inh inactive, Yeast life ext inactive, RAM inhibit inactive, Ins promoter up inactive and BB579 growth dn inactive.
CC(C)CCN1NC2(CCCC(C)C2)NC1=S (configuration not stated) was read as Ins promoter up inactive.
For Cc1cccc(Nc2nc(NCc3ccco3)c3ccccc3n2)c1 the results were INS promoter inh inactive, Yeast life ext inactive, RAM inhibit 16.5, Ins promoter up inactive, BB579 growth dn inactive and RAM efflux-def inactive.
For CCCCCCOc1ccc(C(=O)O)cc1 the results were Ins promoter up inactive.
CCN(CC)c1ccc(/C=C2\C(=O)c3ccc(C(=O)O)cc3C2=O)cc1 was read as INS promoter inh inactive, Yeast life ext inactive, RAM inhibit 10, Ins promoter up inactive and BB579 growth dn inactive.
O=C(CSc1cccc(C(F)(F)F)c1)Nc1cc(S(=O)(=O)N2CCCC2)ccc1Cl was read as INS promoter inh inactive, Yeast life ext inactive, RAM inhibit 15.5, Ins promoter up inactive, BB579 growth dn inactive and RAM efflux-def inactive.
For COc1cccc(/C=C2\Oc3cc(OC(=O)N4CCOCC4)ccc3C2=O)c1 the results were Ins promoter up inactive.
`O=C(CSCc1nc2c(nnn2Cc2ccc(F)cc2)c(=O)[nH]1)Nc1cccc(C(F)(F)F)c1` gave RAM inhibit 15.7 and RAM efflux-def inactive.
For O=C(CCCn1c(SCc2cccc(F)c2)nc2ccccc2c1=O)NCC1CCCO1 (configuration not stated) the results were INS promoter inh inactive, RAM inhibit 16.0, Ins promoter up inactive and RAM efflux-def inactive.
For Cc1cc(NC(=O)COC(=O)C(Nc2ccc(C(F)(F)F)cc2Cl)C(C)C)no1 (configuration not stated) the results were Yeast life ext inactive, RAM inhibit 13, Ins promoter up inactive, BB579 growth dn inactive and RAM efflux-def inactive.
For COc1ccccc1N(CC(O)COc1ccccc1)S(=O)(=O)c1ccccc1 (configuration not stated) the results were INS promoter inh inactive, Yeast life ext inactive, RAM inhibit inactive, Ins promoter up inactive and BB579 growth dn inactive.
COc1ccc(/C(C)=N/NC(=O)c2ccc(NS(=O)(=O)c3cccs3)cc2)cc1 was read as Ins promoter up inactive.
`CCCC(=O)OCCNc1cc(SCc2ccco2)c2nonc2c1[N+](=O)[O-]` gave INS promoter inh inactive, Yeast life ext inactive, RAM inhibit 14, Ins promoter up inactive, BB579 growth dn inactive and RAM efflux-def inactive.
Screening Cc1ccc(NC(=O)C(OC(=O)c2ccc(F)cc2)c2ccccc2)cc1Cl (configuration not stated) returned Yeast life ext inactive, RAM inhibit inactive, Ins promoter up inactive and BB579 growth dn inactive.

Source: PubChem
